{"source": "ChEMBL document CHEMBL1124134", "about": "“Chemical synthesis and biological activities of 5-deazaaminopterin analogues bearing substituent(s) at the 5- and/or 7-position(s)” (J Med Chem, 1988)", "key": {"Dihydrofolate reductase": {"molecular_target": "T1, Dihydrofolate reductase (Mus musculus, UniProt P00375)", "T1 sequence (P00375 whole entry)": "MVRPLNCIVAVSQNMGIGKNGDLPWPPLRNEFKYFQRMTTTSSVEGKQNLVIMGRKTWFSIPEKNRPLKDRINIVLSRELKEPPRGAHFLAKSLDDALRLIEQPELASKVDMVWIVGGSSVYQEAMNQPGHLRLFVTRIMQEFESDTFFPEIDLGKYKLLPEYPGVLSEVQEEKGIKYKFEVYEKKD", "assay": "Inhibitory activity against dihydrofolate reductase (DHFR) of L-1210 cells", "format": "cell-based"}, "L1210": {"tested_on": "L1210", "assay": "Inhibition of cell growth of murine L-1210 cells", "format": "functional, cell-based", "conditions": "Mus musculus"}, "HL-60 [1]": {"tested_on": "HL-60", "assay": "Median-effective concentration for inhibition of human HL-60 cell growth at 24 h", "format": "functional", "conditions": "HL-60, 24 h, read-out: ED50 (the source's name)", "procedure,_shortened": "(§1)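 HL-60 cells exposed to five concentrations of each compound for up to 72 h, with viable cells counted by trypan blue exclusion. ED50 at 24, 48 or 72 h derived by median-effect equation and plot. Where dose-effect curves were shallow, values were assigned with < or << marks.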"}, "HL-60 [2]": {"tested_on": "HL-60", "assay": "Compound was evaluated for inhibition of human HL-60 cell growth at 1 (uM) at 24 hr", "format": "functional", "procedure,_shortened": "(§2)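 HL-60 cells exposed to compound for up to 72 h. Viable cells counted by trypan blue exclusion, with percent growth inhibition read at 1 μM after 24, 48 or 72 h.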"}, "HL-60 [3]": {"tested_on": "HL-60", "assay": "Compound was evaluated for inhibition of human HL-60 cell growth at 1 (uM) at 48 hr", "format": "functional", "procedure,_shortened": "as §2"}, "HL-60 [4]": {"tested_on": "HL-60", "assay": "Compound was evaluated for inhibition of human HL-60 cell growth at 1 (uM) at 72 hr", "format": "functional", "procedure,_shortened": "as §2"}, "HL-60 [5]": {"tested_on": "HL-60", "assay": "Inhibition of [6-3H]-dUrd incorporation into DNA in HL-60 cells", "format": "functional", "conditions": "Homo sapiens, read-out: ED50 (the source's name)", "procedure,_shortened": "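HL-60 cells preincubated with compound for 40 min, then given [6-3H]dUrd (0.05 μM, 1 μCi/mL) for 30 min at 37 °C, and label incorporated into DNA measured. Five compound concentrations were used, with ED50 from the median-effect equation and plot. For shallow curves, values were given as < or <<.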"}, "HL-60 [6]": {"tested_on": "HL-60", "assay": "Median-effective concentration for inhibition of human HL-60 cell growth at 72 h", "format": "functional", "conditions": "HL-60, 72 h, read-out: ED50 (the source's name)", "procedure,_shortened": "as §1"}, "HL-60 [7]": {"tested_on": "HL-60", "assay": "Median-effective concentration for inhibition of human HL-60 cell growth at 48 h", "format": "functional", "conditions": "HL-60, 48 h, read-out: ED50 (the source's name)", "procedure,_shortened": "as §1"}}}
{"smiles": "Cc1nc2nc(N)nc(N)c2c(-c2ccccc2)c1CNc1ccc(C(=O)NC(CCC(=O)O)C(=O)O)cc1", "note": "(stereo unspecified)", "values": [{"measurement": "Ki", "setting": "Dihydrofolate reductase", "value": "> 4", "unit": "pM"}, {"measurement": "IC50", "setting": "L1210", "value": 18.9, "unit": "µM"}]}
{"smiles": "Nc1nc(N)c2cc(CNc3ccc(C(=O)NC(CCC(=O)O)C(=O)O)cc3)c(-c3ccccc3)nc2n1", "note": "(stereo unspecified)", "values": [{"measurement": "Ki", "setting": "Dihydrofolate reductase", "value": "> 4", "unit": "pM"}, {"measurement": "IC50", "setting": "L1210", "value": 16.9, "unit": "µM"}]}
{"smiles": "Cc1c(CNc2ccc(C(=O)NC(CCC(=O)O)C(=O)O)cc2)c(-c2ccccc2)nc2nc(N)nc(N)c12", "note": "(stereo unspecified)", "values": [{"measurement": "Ki", "setting": "Dihydrofolate reductase", "value": "> 4", "unit": "pM"}, {"measurement": "IC50", "setting": "L1210", "value": 18.9, "unit": "µM"}]}
{"smiles": "Nc1nc(N)c2cc(CNc3ccc(C(=O)NC(CCC(=O)O)C(=O)O)cc3)cnc2n1", "note": "(stereo unspecified)", "values": [{"measurement": "IC50", "setting": "L1210", "value": 0.02, "unit": "µM"}]}
{"smiles": "Cc1nc2nc(N)nc(N)c2c(C)c1CNc1ccc(C(=O)NC(CCC(=O)O)C(=O)O)cc1", "note": "(stereo unspecified)", "values": [{"measurement": "Ki", "setting": "Dihydrofolate reductase", "value": 2.01, "unit": "pM"}, {"measurement": "EC50", "setting": "HL-60 [1]", "value": 42, "unit": "µM"}, {"measurement": "Inhibition", "setting": "HL-60 [2]", "value": 10.3, "unit": "%"}, {"measurement": "Inhibition", "setting": "HL-60 [3]", "value": 19.8, "unit": "%"}, {"measurement": "Inhibition", "setting": "HL-60 [4]", "value": 50.8, "unit": "%"}, {"measurement": "EC50", "setting": "HL-60 [5]", "value": 568, "unit": "µM"}, {"measurement": "IC50", "setting": "L1210", "value": 0.125, "unit": "µM"}, {"measurement": "EC50", "setting": "HL-60 [6]", "value": 0.59, "unit": "µM"}, {"measurement": "EC50", "setting": "HL-60 [7]", "value": 8.2, "unit": "µM"}]}
{"smiles": "Cc1c(CNc2ccc(C(=O)NC(CCC(=O)O)C(=O)O)cc2)cnc2nc(N)nc(N)c12", "note": "(stereo unspecified)", "values": [{"measurement": "EC50", "setting": "HL-60 [1]", "value": 2290, "unit": "µM"}, {"measurement": "Inhibition", "setting": "HL-60 [2]", "value": 25.2, "unit": "%"}, {"measurement": "Inhibition", "setting": "HL-60 [3]", "value": 61.1, "unit": "%"}, {"measurement": "Inhibition", "setting": "HL-60 [4]", "value": 92.2, "unit": "%"}, {"measurement": "EC50", "setting": "HL-60 [5]", "value": "< 4", "unit": "µM"}, {"measurement": "IC50", "setting": "L1210", "value": 0.00011, "unit": "µM"}, {"measurement": "EC50", "setting": "HL-60 [6]", "value": "< 0.001", "unit": "µM"}, {"measurement": "EC50", "setting": "HL-60 [7]", "value": 0.15, "unit": "µM"}]}
{"smiles": "Cc1nc2nc(N)nc(N)c2cc1CNc1ccc(C(=O)NC(CCC(=O)O)C(=O)O)cc1", "note": "(stereo unspecified)", "values": [{"measurement": "Ki", "setting": "Dihydrofolate reductase", "value": "> 4", "unit": "pM"}, {"measurement": "EC50", "setting": "HL-60 [1]", "value": 144, "unit": "µM"}, {"measurement": "Inhibition", "setting": "HL-60 [2]", "value": 4.7, "unit": "%"}, {"measurement": "Inhibition", "setting": "HL-60 [3]", "value": 32.5, "unit": "%"}, {"measurement": "Inhibition", "setting": "HL-60 [4]", "value": 77.6, "unit": "%"}, {"measurement": "EC50", "setting": "HL-60 [5]", "value": 123, "unit": "µM"}, {"measurement": "IC50", "setting": "L1210", "value": 0.08, "unit": "µM"}, {"measurement": "EC50", "setting": "HL-60 [6]", "value": 0.011, "unit": "µM"}, {"measurement": "EC50", "setting": "HL-60 [7]", "value": 2, "unit": "µM"}]}
{"smiles": "CN(Cc1cnc2nc(N)nc(N)c2n1)c1ccc(C(=O)N[C@@H](CCC(=O)O)C(=O)O)cc1", "note": "[METHOTREXATE]", "values": [{"measurement": "EC50", "setting": "HL-60 [1]", "value": 609, "unit": "µM"}, {"measurement": "Inhibition", "setting": "HL-60 [2]", "value": 34.2, "unit": "%"}, {"measurement": "Inhibition", "setting": "HL-60 [3]", "value": 64, "unit": "%"}, {"measurement": "Inhibition", "setting": "HL-60 [4]", "value": 87.7, "unit": "%"}, {"measurement": "EC50", "setting": "HL-60 [5]", "value": 0.1, "unit": "µM"}, {"measurement": "IC50", "setting": "L1210", "value": 0.0045, "unit": "µM"}, {"measurement": "EC50", "setting": "HL-60 [6]", "value": "< 0.05", "unit": "µM"}, {"measurement": "EC50", "setting": "HL-60 [7]", "value": "< 0.05", "unit": "µM"}]}
